# Results pooled from the literature.
# Each line is one published result; the experiments were not run side by side.
# Target: Sodium-dependent dopamine transporter (SLC6A3, Homo sapiens, UniProt Q01959)
Structure (SMILES),effect on,mode,method,quantity,result
CN1[C@H]2CC[C@@H]1[C@@H](c1cc(-c3ccccc3)no1)[C@H](OC(c1ccc(F)cc1)c1ccc(F)cc1)C2,ligand displacement,,radioligand,Ki,28 nM
CNc1nc2cc(OCCCCN3CCN(c4cccc(Cl)c4Cl)CC3)ccc2s1,ligand displacement,,radioligand,Ki,2800 nM
Fc1ccccc1C(Cc1ccccc1)N1CCCC1 (stereo not shown),ligand displacement,,radioligand,Ki,327 nM
CC(NCc1ccccc1)C(=O)c1ccc2c(c1)OCO2 (stereo not shown),ligand displacement,,radioligand,Ki,< 100 nM
CN[C@]1(c2ccccc2Cl)CCCCC1=O,ligand displacement,,radioligand,IC50,> 100000 nM
CNC(C)(C)C(=O)c1ccccc1,calcium signal,agonist,fluorescence,EC50,590 nM
CCC[C@@H](C(=O)c1ccc(C)cc1)N1CCCC1,transporter uptake,inhibitor,radiometric,IC50,6.2 nM
C[C@@H](CN1CCC(Cc2ccccc2)CC1)[C@@H](O)c1ccc(O)cc1 (relative stereo),ligand displacement,,radioligand,Ki,6000 nM
NCCc1ccc(Oc2ccc(O)cc2)c(I)c1,ligand displacement,,radioligand,IC50,800 nM
CN[C@@H](C)C(=O)c1ccccc1,calcium signal,agonist,fluorescence,EC50,240 nM
